In article PMC3608738 (Antiviral research, 2012):
pIC50: −log10 of the molar value.

What was measured:
hRNMTase = hRNMTase (Homo sapiens, UniProt O43148); assay: [3H]SAM competition binding assay
WNV MTase [1] = molecular target: T1, WNV MTase (West Nile virus, UniProt Q9Q6P4); assay: In vitro 2'-O methylation inhibition assay; assay type: biochemical
Outline: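 2'-O methylation is followed as conversion of m7G*pppA-RNA to m7G*pppAm-RNA. Each reaction contains 1.5 μM WNV MTase, 80 μM SAM, 0.36 μM m7G*pppA-RNA substrate and a range of test compound concentrations. Products are digested with nuclease P1, and the caps are separated by TLC and quantified by PhosphorImager. Activity is taken from m7G*pppA versus m7G*pppAm, with no-compound activity set at 100%. IC50 comes from a dose–response fit; Ki comes from Cheng-Prusoff.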

WNV MTase [2] = molecular target: T1, WNV MTase; assay: In vitro N7 methylation inhibition assay; assay type: biochemical
[3] = molecular target: human guanine N-7 RNA MTase (hRNMTase) (Homo sapiens, UniProt O43148); assay: Inhibition of human RNA MTase; assay type: biochemical
Sequence of human guanine N-7 RNA MTase (hRNMTase) (O43148 whole entry): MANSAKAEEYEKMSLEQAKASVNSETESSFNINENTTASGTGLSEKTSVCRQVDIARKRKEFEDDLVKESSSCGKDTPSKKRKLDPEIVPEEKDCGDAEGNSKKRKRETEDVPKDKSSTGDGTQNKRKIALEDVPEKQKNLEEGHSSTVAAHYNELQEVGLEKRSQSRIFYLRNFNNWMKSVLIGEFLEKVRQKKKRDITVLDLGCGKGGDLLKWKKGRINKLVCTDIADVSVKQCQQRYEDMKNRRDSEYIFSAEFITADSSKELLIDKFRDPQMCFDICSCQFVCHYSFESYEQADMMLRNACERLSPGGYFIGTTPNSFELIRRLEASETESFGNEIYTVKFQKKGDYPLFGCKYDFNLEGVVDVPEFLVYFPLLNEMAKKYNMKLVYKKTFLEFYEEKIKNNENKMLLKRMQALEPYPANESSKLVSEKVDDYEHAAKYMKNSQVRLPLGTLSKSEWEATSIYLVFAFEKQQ

WNV (NY99) = assay: Viral titer reduction assay; assay type: cell-based, West Nile virus; details: A549 cells, WNV MOI 0.1, 42 h
Outline: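 About 2 × 10^5 A549 cells per well are treated 24-30 h after seeding, in triplicate. Test compound, made at 2X in medium with 2% DMSO, is added, followed immediately by WNV NY99 at MOI 0.1 PFU/cell. After 42 h at 37°C, culture fluid is titred by plaque assay on confluent Vero monolayers under a 0.6% agar overlay with a neutral red second overlay. EC50 comes from nonlinear regression of the dose–response curve.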

WNV MTase [4] = molecular target: T1, WNV MTase; assay: [3H]SAM competition binding assay; details: positive control, dose response
Outline: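 For G-25 filtration SAM competition, 0.6 μM WNV MTase is mixed with [methyl-3H]-SAM (about 14.1 nM final) and a 3-fold dilution series of test compound starting at 60 μM. Mixtures stand 2 h at room temperature and are spun through G-25 mini-columns. The eluted MTase-bound 3H is quantified by scintillation counting. Points are run in duplicate.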

T1 sequence (Q9Q6P4 2529-2794): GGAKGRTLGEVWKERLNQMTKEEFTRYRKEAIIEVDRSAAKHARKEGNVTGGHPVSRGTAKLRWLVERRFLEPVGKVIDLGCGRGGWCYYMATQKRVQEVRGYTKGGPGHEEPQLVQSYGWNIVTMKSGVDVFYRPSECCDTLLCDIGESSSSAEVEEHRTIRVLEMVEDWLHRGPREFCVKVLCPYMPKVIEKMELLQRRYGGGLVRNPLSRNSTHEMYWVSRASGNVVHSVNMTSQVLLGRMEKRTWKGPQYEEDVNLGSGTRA
Sequence of hRNMTase (O43148 whole entry): as the sequence (O43148 whole entry) above

Row | SMILES | Inhibition of [3H]SAM binding to hRNMTase (in words) (hRNMTase; 300 μM compound) | Hill coef. (2'-O) (WNV MTase [1]; dose-response curve of 2'-O MTase inhibition) | Fold lower Ki than GRL-001 (2'-O inhibition) (WNV MTase [1]; relative to GRL-001) [fold] | Inhibition of N-7 MTase activity (in words) (WNV MTase [2]) | Hill coef. (N-7) (WNV MTase [2]; dose-response curve of N-7 MTase inhibition) | Fold lower Ki than GRL-001 (N-7 inhibition) (WNV MTase [2]; relative to GRL-001) [fold] | Inhibition of hRNMTase activity (in words) ([3]; even at 300 μM compound concentration) | Concentration giving one logarithmic order of reduction in the WNV replication (WNV (NY99)) [μM] | Inhibition of [3H]SAM binding to hRNMTase (in words) (hRNMTase; control, dose response) | Inhibition of 3H-labeled SAM-MTase complex formation (in words) (WNV MTase [4]) | pIC50 [3]
1 | CCOC(=O)[C@@](C)(O)[C@@H]1C[C@@H](CO[Si](c2ccccc2)(c2ccccc2)C(C)(C)C)O[C@H]1n1cc(F)c(=O)[nH]c1=O [GRL-003] | did not inhibit | 2.8 | 12 | only moderately inhibited | 0.9 | 5 | did not inhibit | 50 |  |  | 
2 | Nc1ncnc2c1ncn2[C@@H]1O[C@H](C[C@@H](N)CC[C@H](N)C(=O)O)[C@@H](O)[C@H]1O [SIN, Sinefungin, reference compound] |  |  |  |  |  |  |  |  | decreased the SAM binding very efficiently | very efficiently in a dose-dependent manner | ~4.39
